Most compounds without a hit are left out; they make up all but 4% or so of the library.
FAS-TE inh – FAS thioesterase domain inhibitors, primary screen, biochemical, fluorescence intensity, uHTS; Fatty acid synthase (Homo sapiens), P49327; recombinant FAS-TE, OMFH fluorogenic substrate, fluorescence endpoint; inhibition, % at 15 µM; hit rate 0.67% among 360,000; AID 602261, 2012;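 active means compounds whose normalised, plate-corrected inhibition of enzyme fluorescence in the single-dose primary screen is 50% or more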
NR3A LBD binder – binders of NR3A ligand-binding domain, primary screen, biophysical, differential scanning fluorimetry, uHTS. Tm shift relative to glycine control, % at 25 µM. NR3A LBD differential scanning fluorimetry, Tm shift; 0% = protein alone, 100% = glycine-bound protein. hit rate 2.5% among 340,000. Glutamate receptor ionotropic, NMDA 3A (GRIN3A) ligand-binding domain;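 active means melting temperature shift of at least 10% of the positive control shift, at one fixed dose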
hiPSC survival – enhancers of single-cell hiPSC survival, primary screen, ATPlite luminescence | 100% = ROCK inhibitor wells, 0% = DMSO | survival enhancement, % at 20 µM | hit rate 0.044% among 360,000 | AID 602274, 2012; in the data active means survival enhancement above about 18%;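 further: cells exposed to compounds for 16 hours before the ATP read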
SENP1 inh – human SENP1 catalytic domain inhibitors, primary screen, biochemical, FRET, uHTS; Sentrin-specific protease 1 (Homo sapiens), Q9P0U3; recombinant SENP1 catalytic domain, CyPet-SUMO1-YPet FRET cleavage; inhibition, % at 10 µM; hit rate 0.21% among 360,000; AID 624204, 2012;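 active means inhibition at least 30% at 10 µM, raw YFP signal under a set limit, fluorescence ratio 0.5 to 1.5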
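system = hSENP1 catalytic domain, recombinant | reagent = SFCypet-SUMO1-SFYpet substrate at 25 nM | doses = one dose per compound, 10 µM, 0.5% DMSO | incubation = enzyme reaction for 50 min at room temperature, dark | measured by = FRET, CFP and YFP emission | controls = no-enzyme low, enzyme-DMSO high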
Arr AP2 block – inhibitors of beta-arrestin/AP2 binding, primary screen, biochemical, GPCR trafficking, flow cytometry; inhibition, % at 10 µM; FITC-arrestin peptide / GST-AP2 beads; AP2 beta2 appendage carries R879A mutation; AID 504490, 2011; hit rate 0.31% among 340,000; beta-arrestin 1 C-terminal peptide binding to AP2 beta2-adaptin appendage (human);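 active means inhibition above a set limit, near 3 SD of compounds lacking own fluorescence, cut at about 54% in these data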
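System: GST-AP2 R879A glutathione beads. Medium: PBS with 0.05% Tween 20 and 0.1% BSA. Also added: FITC-arrestin peptide, 50 nM. Incubation: 12 min plus 1 h, RT. Measured by: high-throughput flow cytometry of beads, ex 488, em 535 nm. Evaluation: percent drop in bead-associated FITC signal.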
Cardio protect – cardioprotection against H2O2-induced cell death, primary screen, uHTS, H9c2 cells, ATPLite luminescence | hit rate 0.63% among 360,000 | H9c2 cardiomyocytes, H2O2 injury protection, 2 h | protection from H2O2 cell death, % at 20 µM | AID 588492, 2011;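 active means compounds giving at least 50% protection of heart cells from peroxide-induced death in the single-dose screen, raw or plate-pattern-corrected value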
Arr AP2 CP1 – inhibitors of arrestin peptide binding to AP2, confirmation, biochemical, cherry pick 1, flow cytometry beads | inhibition, % at 10 µM | AID 504908, 2011 | shares compounds with Arr AP2 block | GST-AP2 beads, FITC arrestin peptide binding; GST-fused beta2-adaptin appendage, R879A mutant | hit rate 2% among 1,300;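 active means inhibition above a set limit, roughly 3 SD of non-fluorescent compound noise, cut at about 38% in these data; inactive means inhibition at or below that limit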;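 further: loss of bead fluorescence from 50 nM FITC arrestin peptide bound to appendage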
Target sequence (P63010 whole entry, looked up, the tested form may be a part, one chain of several): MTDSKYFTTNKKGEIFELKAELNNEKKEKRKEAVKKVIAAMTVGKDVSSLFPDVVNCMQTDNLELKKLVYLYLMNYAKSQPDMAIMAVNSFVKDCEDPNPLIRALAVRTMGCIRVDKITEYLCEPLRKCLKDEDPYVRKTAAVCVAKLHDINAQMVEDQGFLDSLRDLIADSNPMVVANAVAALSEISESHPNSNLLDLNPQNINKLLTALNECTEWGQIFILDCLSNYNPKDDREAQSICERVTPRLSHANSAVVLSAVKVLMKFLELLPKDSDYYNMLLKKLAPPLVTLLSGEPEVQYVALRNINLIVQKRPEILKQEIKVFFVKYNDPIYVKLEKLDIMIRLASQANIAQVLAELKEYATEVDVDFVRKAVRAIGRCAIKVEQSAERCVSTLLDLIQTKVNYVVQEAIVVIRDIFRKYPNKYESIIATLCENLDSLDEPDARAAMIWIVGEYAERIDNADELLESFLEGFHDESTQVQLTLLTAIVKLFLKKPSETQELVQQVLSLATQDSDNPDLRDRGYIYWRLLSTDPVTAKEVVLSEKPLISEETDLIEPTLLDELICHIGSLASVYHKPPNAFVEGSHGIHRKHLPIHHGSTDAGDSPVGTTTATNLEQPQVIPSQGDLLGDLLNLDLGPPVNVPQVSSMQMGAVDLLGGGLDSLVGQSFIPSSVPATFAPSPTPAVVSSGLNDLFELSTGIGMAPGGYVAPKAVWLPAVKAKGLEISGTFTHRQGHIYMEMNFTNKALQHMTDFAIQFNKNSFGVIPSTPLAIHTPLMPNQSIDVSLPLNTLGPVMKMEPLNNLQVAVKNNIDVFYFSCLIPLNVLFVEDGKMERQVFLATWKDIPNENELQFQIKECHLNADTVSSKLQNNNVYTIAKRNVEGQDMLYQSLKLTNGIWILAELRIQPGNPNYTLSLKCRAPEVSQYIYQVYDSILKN
GST-FITC bead – GST-fluorescein capture on glutathione beads, confirmation, artefact control for arrestin-AP2 inhibitor project, biochemical, cherry pick 1, flow cytometry. shares compounds with Arr AP2 block. GST-fluorescein binding to GSH beads, fluorescence, counter-screen. inhibition, % at 10 µM. hit rate 2% among 1,300;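 active means inhibition above 50%, about 3 SD of the inhibition seen with non-fluorescent compounds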;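 further: fluorescein maleimide labelled GST captured on 4 micron glutathione beads; higher means more loss of bead fluorescence from quenching or blocked binding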
FAS-TE conf – FAS thioesterase domain inhibitors, confirmation, biochemical, fluorescence intensity, single concentration. inhibition, % at 15 µM. shares compounds with FAS-TE inh. recombinant FAS-TE, OMFH fluorogenic substrate. hit rate 45% among 2,300;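 active means compounds inhibiting the enzyme by at least 50% at 15 µM in any one of the replicates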
Of the large screens only hits and unclear results are named; the others gave an inactive call (follow-up assays come after a bar, where shown).

O=C(Nc1ccccc1N1CCOCC1)c1cc(=O)[nH]c2ccccc12	none
CC(C(=O)Nc1ccc2c(c1)OCCO2)c1ccc([N+](=O)[O-])cc1 (centres undefined)	none
COc1cccc2c1cc1c(=O)n(CC(=O)NCCCN3CCN(C)CC3)nc(C)n12	Arr AP2 block 59 | Arr AP2 CP1 inactive | GST-FITC bead inactive
CCOC(=O)[C@H]1[C@H]2COc3ccc(Cl)cc3[C@@H]2N2C(=O)c3cc(OC)ccc3NC(=O)[C@@]12C	none
COC(=O)c1cc(Cl)ccc1NCC(N)c1ccccc1 (centres undefined)	none (no result: NR3A LBD binder, Arr AP2 block)
O=C(CN1c2ccccc2S(=O)(=O)c2ccccc21)NCc1ccccc1	Arr AP2 block 63.9 | Arr AP2 CP1 inactive | GST-FITC bead inactive
COc1ccc(C(=O)c2cc(OC)c(OC)c(OC)c2)cc1OC	none
Cc1ccc(C)c(NC(=O)COC(=O)c2cc3ccccc3oc2=O)c1	Arr AP2 block 65.6 | Arr AP2 CP1 inactive | GST-FITC bead inactive
COc1ccc(C2=Nc3ccccc3N(C(=O)c3cccnc3)C2C(=O)NC(C)(C)C)cc1 (centres undefined)	none (no result: FAS-TE inh, NR3A LBD binder, hiPSC survival, Arr AP2 block, Cardio protect)
c1ccc(NN=C(c2ccccc2)c2cccs2)cc1	none (no result: NR3A LBD binder, Arr AP2 block)
CN(C)S(=O)(=O)c1ccc(-c2csc(-c3cccnc3)n2)cc1	FAS-TE inh 75.3 | FAS-TE conf 78.4
COc1ccccc1CN1CC(C(=O)NCc2c(F)ccc(C)c2F)CCC1=O (centres undefined)	none | Arr AP2 CP1 inactive | GST-FITC bead inactive
CC(C)(C)Cc1c(-c2cccc(Cl)c2)nc2ccc(Br)cn12	none (no result: NR3A LBD binder, Arr AP2 block)
COc1ccc(-c2ccccc2)cc1NC(=O)[C@@H]1O[C@H](CO)[C@H](O)[C@H](O)[C@H]1O	none (no result: NR3A LBD binder, Arr AP2 block)
COc1ccc(-c2nc3c(Cl)cc(C(F)(F)F)cn3c2Cc2ccc(C)cc2)cc1OC	none (no result: NR3A LBD binder, Arr AP2 block)
COc1ccc2nc(-c3ccccc3)cc(C(=O)OCC(=O)N3CC(C)OC(C)C3)c2c1 (centres undefined)	Arr AP2 block 54 | Arr AP2 CP1 inactive | GST-FITC bead inactive
CCn1c(=O)n(CC)c2cc(N3CCCC3)c(NC(=O)c3cccc(OC)c3)cc21	none | Arr AP2 CP1 inactive | GST-FITC bead inactive
CS(=O)(=O)c1ccc(-c2csc(-c3cccnc3)n2)cc1	FAS-TE inh 58.3 | FAS-TE conf 50.2
CCOc1cc(/C=C2/SC(=S)N(Cc3ccccc3)C2=O)ccc1O	none
C/C(=N\Nc1ncc(Cl)cc1Cl)c1ccc2c(c1)OCO2	none
COc1cccc(/C=C/C(=O)OCC(=O)Nc2ccc(S(=O)(=O)N3CCCC3)cc2)c1	none
Oc1ccc(NC(=S)Nc2ccc(F)cc2)cc1	none
Cc1cccc(COc2ccc(/C=N/NC(=O)c3nnn(-c4nonc4N)c3C)cc2)c1	none
CC(C)Oc1ccc2ccccc2c1CNC[C@H]1O[C@@H](n2ccc(N)nc2=O)[C@H](O)[C@@H]1O	none (no result: NR3A LBD binder, Arr AP2 block)
O=C1c2ccccc2NC(c2cnc3ccccc3n2)N1O (centres undefined)	Arr AP2 block 94 | Arr AP2 CP1 inactive | GST-FITC bead inactive
O=C1C2C3C=CC(c4ccccc4)(C2C(=O)N1c1cccc(Cl)c1)C1C(=O)N(c2cccc(Cl)c2)C(=O)C31 (centres undefined)	FAS-TE inh 65, NR3A LBD binder 23, Arr AP2 block 61 | Arr AP2 CP1 inactive | GST-FITC bead inactive | FAS-TE conf inactive
COc1cc(Cl)cc2c1Sc1ccccc1/C2=C/CCN(C)C	none
O=C(COc1ccc(CNC[C@H]2O[C@@H](n3ccc(=O)[nH]c3=O)[C@H](O)[C@@H]2O)cc1)Nc1nccs1	none (no result: NR3A LBD binder, Arr AP2 block)
Cn1nccc1C(=O)N/N=C/c1c(O)ccc2ccccc12	none
COc1ccc(NC(=O)CN2CCN(c3nc(-c4ccc(F)cc4)cs3)CC2)c(OC)c1	FAS-TE inh 54 | FAS-TE conf inactive
C=CCc1cccc(/C=N/NC(=O)c2ccccc2OC)c1O	none
CN(C)c1ccc(/C=N\Nc2nc(-c3ccccc3)cc(=O)[nH]2)cc1	Arr AP2 block 102.1 | Arr AP2 CP1 inactive | GST-FITC bead inactive
Cc1c(C(=O)Nc2cccc(Cl)c2)oc2ccc(S(=O)(=O)N3CCC4(CC3)OCCO4)cc12	FAS-TE inh 66 | FAS-TE conf inactive
COc1cccc(-c2cnc3c(NC=O)cc(-c4ccncc4)cn23)c1	none (no result: NR3A LBD binder, Arr AP2 block)
CC(C)(C)n1nnnc1C(c1cc2ccccc2o1)N1CCN(C(=O)OCc2ccccc2)CC1 (centres undefined)	none (no result: NR3A LBD binder, Arr AP2 block, Cardio protect)
Cc1ccc(C2NC(c3ccc(C)cc3)C([N+](=O)[O-])C(C)(C)C2[N+](=O)[O-])cc1 (centres undefined)	FAS-TE inh 60.5 | FAS-TE conf inactive
CC(OC(=O)c1nn(C(C)C)c(=O)c2ccccc12)C(=O)Nc1ncc(Cl)cc1Cl (centres undefined)	Arr AP2 block 61.0 | Arr AP2 CP1 inactive | GST-FITC bead inactive
O=[N+]([O-])c1ccc(NC(=S)N2CCN(S(=O)(=O)c3ccccc3)CC2)cc1	Arr AP2 block 70.9 | Arr AP2 CP1 inactive | GST-FITC bead inactive
Cc1onc(-c2c(Cl)cccc2Cl)c1-c1nc2cc(Cl)ccc2c(=O)o1	FAS-TE inh 54 | FAS-TE conf inactive
O=C(Nc1cccc([N+](=O)[O-])c1)c1ccc(CSc2ccccc2)cc1	NR3A LBD binder 31
Nc1nc2ccccc2cc1C(=O)NCc1ccc(-c2ccccc2)cc1	none (no result: FAS-TE inh, NR3A LBD binder, hiPSC survival, Arr AP2 block, Cardio protect)
